Only some compounds are listed: those with a hit (about 3.5% of all), similar ones and a draw of the others.
RGS4 pot = RGS4 potentiation or activation; HEK293 M3R/inducible RGS4, carbachol calcium flux Fluo4; hits give low values; B-score at 10 µM; hit rate 0.92% among 310,000;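 active = B-score of the integrated calcium signal more than 4 SD below the library mean, with starting fluorescence not abnormally high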;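 note: negative B-score means reduced calcium response which marks RGS4 activation or potentiation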
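Assay system: Inducible-RGS4 HEK293 cells carrying M3 receptor | Schedule: Compound preincubation 20 min at room temperature before agonist | Signal: Kinetic calcium fluorescence imaging with Fluo4-AM dye, 2 µM | Read-out basis: B score from integrated fluorescence ratio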
MrgX1 agonist = agonists of human MrgX1 receptor; hit rate 0.44% among 310,000; AID 588627; Q96LB2; B-score at 10 µM; MrgX1-HEK293 cells, Fluo-4 calcium fluorescence, agonist mode; hits give high values;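 active = calcium response B-score plate-corrected fluorescence ratio at least 3 library SD, with starting fluorescence B-score inside 5 SD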
Target sequence (Q96LB2 whole entry, looked up): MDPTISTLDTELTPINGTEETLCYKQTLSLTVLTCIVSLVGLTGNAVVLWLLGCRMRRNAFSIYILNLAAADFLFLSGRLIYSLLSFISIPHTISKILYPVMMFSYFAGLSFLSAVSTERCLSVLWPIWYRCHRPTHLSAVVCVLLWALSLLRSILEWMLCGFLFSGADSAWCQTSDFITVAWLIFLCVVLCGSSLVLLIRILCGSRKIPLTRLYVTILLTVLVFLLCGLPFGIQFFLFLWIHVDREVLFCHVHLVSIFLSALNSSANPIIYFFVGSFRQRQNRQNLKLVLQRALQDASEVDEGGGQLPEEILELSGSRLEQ
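times = overnight plating, then 30 min 37 °C plus 30 min room-temperature dye loading | assay system = stable human MrgX1 HEK293 cell line | input = fifteen thousand cells per well | signal = kinetic calcium dye fluorescence, Fluo-4 NW | dosing = compound delivered in addition one of three | read-out = B-scored fluorescence response ratio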
RGS4 block = inhibitors of human RGS4. HEK293 M3R/RGS4 inducible, Fluo-4 calcium flux; hits give high values; triggered by carbachol at its EC20. B-score at 10 µM. hit rate 0.45% among 310,000;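 active = B-score, a plate-corrected calcium signal, over three deviations above library mean, with baseline fluorescence within five deviations of library mean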;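 note: RGS4 expression induced by doxycycline in cells with stable M3 receptor; B-score is computed from the integrated fluorescence ratio over baseline after carbachol; higher B-score means a larger calcium signal and so more RGS4 inhibition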
Target sequence (P49798 whole entry, looked up): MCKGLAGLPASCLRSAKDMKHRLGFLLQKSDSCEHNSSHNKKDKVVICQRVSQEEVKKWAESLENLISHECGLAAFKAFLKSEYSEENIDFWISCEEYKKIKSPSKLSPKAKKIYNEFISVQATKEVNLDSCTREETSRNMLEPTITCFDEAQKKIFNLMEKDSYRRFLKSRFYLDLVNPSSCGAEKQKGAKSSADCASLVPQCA
MrgX1 allo act = human MrgX1 positive allosteric modulation, primary screen. MrgX1-HEK293, Fluo-4 calcium flux, FDSS; hits give high values. B-score at 10 µM. hit rate 0.63% among 310,000. Q96LB2;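 active = plate-corrected calcium response at least 3 library SD above typical, normal starting fluorescence, not activating the receptor alone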;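 note: compound read alongside a low EC10 to EC30 dose of BAM8-22 agonist; peak minus trough fluorescence over baseline measured at the second addition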
MrgX1 antag = human MrgX1 receptor antagonism, primary screen. B-score at 10 µM. hit rate 1.3% among 310,000. AID 588676. MRGX1-HEK293 calcium flux, Fluo-4, BAM8-22 antagonism; hits give low values;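 active = calcium-response B-score plate-corrected more than 3 library SD below zero, starting fluorescence within 5 deviations, no agonist response on first addition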;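 note: peak minus trough fluorescence over baseline after final BAM8-22 challenge near maximal dose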
RGS4 block valid = validation of RGS4 inhibitors | HEK293 M3R/RGS4, carbachol calcium Fluo-4 fluorescence; carbachol added at its EC20; 0 = buffer wells, 100 = carbachol control | shares compounds with RGS4 block | AID 492999 | hit rate 65% among 1,700 | calcium response, % at 10 µM;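 active = duplicate-averaged calcium response above the buffer-only control mean plus 5 SD of those controls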;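 note: integrated fluorescence ratio F max minus min over baseline F0; higher response in RGS4-induced cells means RGS4 inhibition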
RGS4 uninduced = non-induced cell nonspecific activity of RGS4 inhibitors; HEK293 M3R non-induced, carbachol calcium Fluo-4; submaximal (EC20) carbachol stimulus; buffer wells 0%, carbachol control wells 100%; shares compounds with RGS4 block; activity (percent), % at 10 µM; hit rate 20% among 1,900; call rule not given here;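 note: RGS4 induction absent so cells express M3R without RGS4; higher means more calcium signal and flags a non-specific hit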
RGS4 inh ctr2 = second counter-screen for RGS4 inhibitors: non-induced cells without carbachol; shares compounds with RGS4 block; HEK293 M3R/RGS4 non-induced, Fluo-4 calcium, no carbachol; normalised: buffer wells 0%, carbachol wells 100%; calcium response (agonist-mode artifact), % at 10 µM; hit rate 22% among 1,900; AID 493001;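 active = duplicate-averaged calcium rise in uninduced cells above buffer wells' mean plus 5 SD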
* marks the source's active call; other numbers are inactive results.

`NC(=S)N/N=C/c1ccc(-n2nncc2-c2ccc(Cl)cc2)cc1` gave RGS4 pot inactive, MrgX1 agonist inactive, RGS4 block 39*, MrgX1 allo act inactive, MrgX1 antag inactive, RGS4 block valid 23%*, RGS4 uninduced 64%* and RGS4 inh ctr2 inactive.
`NC(=O)CC(NC(=O)Cc1ccc(Cl)cc1)c1ccc(NC2CCCC2)c([N+](=O)[O-])c1` (stereo not drawn) gave RGS4 pot inactive, MrgX1 agonist inactive, RGS4 block inactive, MrgX1 allo act inactive, MrgX1 antag inactive, RGS4 block valid inactive, RGS4 uninduced inactive and RGS4 inh ctr2 inactive.
COc1ccc(N2C(=O)CC(Sc3ncn[nH]3)C2=O)c(OC)c1 (stereo not drawn) was read as RGS4 pot inactive, MrgX1 agonist inactive, RGS4 block 12*, MrgX1 allo act inactive, MrgX1 antag inactive, RGS4 block valid 22%*, RGS4 uninduced inactive and RGS4 inh ctr2 inactive.
Screening CSc1ccc(S(=O)(=O)Nc2ccc(S(=O)(=O)Nc3ccc(C)cc3)cc2)cc1 returned RGS4 pot inactive, MrgX1 agonist inactive, RGS4 block 5*, MrgX1 allo act inactive, MrgX1 antag inactive, RGS4 block valid 28%*, RGS4 uninduced inactive and RGS4 inh ctr2 inactive.
COC(=O)c1ccc(COc2ccccc2/C=C(\C#N)C(=O)Nc2c(C)cc(C)cc2C)cc1 was read as RGS4 pot inactive, MrgX1 agonist inactive, RGS4 block inactive, MrgX1 allo act inactive, MrgX1 antag inactive, RGS4 block valid inactive, RGS4 uninduced inactive and RGS4 inh ctr2 inactive.
Screening COc1cc2c(cc1OC)-c1cc(Nc3ccc(C)cc3)nc(=O)n1CC2 returned RGS4 pot inactive, MrgX1 agonist inactive, RGS4 block inactive, MrgX1 allo act inactive, MrgX1 antag inactive, RGS4 uninduced inactive and RGS4 inh ctr2 inactive.
`O=C(CCN1CCOCC1)c1ccc2c(c1)OCCO2` gave RGS4 pot inactive, MrgX1 agonist inactive, RGS4 block 21*, MrgX1 allo act inactive, MrgX1 antag inactive, RGS4 block valid 20%*, RGS4 uninduced inactive and RGS4 inh ctr2 18%*.
For Cc1ccc(C(=O)OC2OC(=O)C(Cl)=C2N2CCOCC2)cc1 (stereo not drawn) the results were RGS4 pot inactive, MrgX1 agonist inactive, RGS4 block inactive, MrgX1 allo act inactive and MrgX1 antag inactive.
For CC1=CC(C)(C)[N+](C)=CN1c1ccccc1 the results were RGS4 pot inactive, MrgX1 agonist inactive, RGS4 block inactive, MrgX1 allo act inactive and MrgX1 antag inactive.
For CCOc1ccc(-c2csc(Cn3c(CN4CCN(C)CC4)nc4ccccc4c3=O)n2)cc1 the results were RGS4 pot inactive, MrgX1 agonist inactive, RGS4 block inactive, MrgX1 allo act inactive and MrgX1 antag inactive.
CCC(c1nnnn1Cc1cccs1)N1CCN(c2nc3ccccc3s2)CC1 (stereo not drawn) was read as RGS4 pot inactive, MrgX1 agonist inactive, RGS4 block inactive, MrgX1 allo act inactive and MrgX1 antag inactive.
`O=C(O)c1ccccc1N/N=C/C1=C(N2CCOCC2)C(=C\c2ccccc2)/CC1` gave RGS4 pot inactive, MrgX1 agonist 39*, RGS4 block 8.2*, MrgX1 allo act inactive, MrgX1 antag inactive, RGS4 block valid 30%*, RGS4 uninduced inactive and RGS4 inh ctr2 140%*.
`Cc1cc(N(CCO)CCO)ccc1N=Nc1cc(F)ccc1F` gave RGS4 pot inactive, MrgX1 agonist inactive, RGS4 block 7.3*, MrgX1 allo act inactive, MrgX1 antag inactive, RGS4 block valid 18%*, RGS4 uninduced 41%* and RGS4 inh ctr2 inactive.
Screening O=C(NCC1CCCO1)/C(=C/c1ccccc1)NC(=O)c1ccccc1 (stereo not drawn) returned RGS4 pot inactive, MrgX1 agonist inactive, RGS4 block inactive, MrgX1 allo act inactive and MrgX1 antag inactive.
`CCCCn1c(/N=C/c2c[nH]c3ccccc23)nc2ccccc21` gave RGS4 pot inactive, MrgX1 agonist inactive, RGS4 block inactive, MrgX1 allo act inactive, MrgX1 antag inactive, RGS4 uninduced inactive and RGS4 inh ctr2 inactive.
`Cc1ccc(S(=O)(=O)N2CCCOC2CNC(=O)C(=O)NC2CCCCC2)cc1` (stereo not drawn) gave RGS4 pot inactive, MrgX1 agonist inactive, RGS4 block inactive, MrgX1 allo act inactive, MrgX1 antag inactive, RGS4 block valid inactive, RGS4 uninduced inactive and RGS4 inh ctr2 inactive.
Screening Cc1ccc(-n2nc3c(=O)n(CC(=O)NCc4ccccc4Cl)nc(C)c3c2C)cc1 returned RGS4 pot inactive, MrgX1 agonist inactive, RGS4 block inactive, MrgX1 allo act inactive and MrgX1 antag inactive.
For COCCNC(=S)N(CCCN(C)C)Cc1cc2cc3c(cc2[nH]c1=O)OCCO3 the results were RGS4 pot inactive, MrgX1 agonist inactive, RGS4 block inactive, MrgX1 allo act inactive, MrgX1 antag inactive, RGS4 block valid inactive, RGS4 uninduced inactive and RGS4 inh ctr2 inactive.
For CC(C)n1c(O)c(N=NC(=O)Cn2ccc(C(F)(F)F)n2)c2ccccc21 the results were RGS4 pot inactive, MrgX1 agonist inactive, RGS4 block inactive, MrgX1 allo act inactive and MrgX1 antag inactive.
Screening Cc1ccc(NC(=O)CN(c2cc(C)cc(C)c2)S(=O)(=O)c2c(C)noc2C)nc1 returned RGS4 pot inactive, MrgX1 agonist inactive, RGS4 block inactive, MrgX1 allo act inactive and MrgX1 antag inactive.
O=C(/C=C/c1cccc([N+](=O)[O-])c1)n1cnc2ccccc21 was read as RGS4 pot inactive, RGS4 block 7.9*, RGS4 block valid 19%*, RGS4 uninduced inactive and RGS4 inh ctr2 inactive.
Screening O=C(COc1cccc(Br)c1)N/N=C/C(=O)c1ccccc1 returned RGS4 pot inactive, MrgX1 agonist inactive, RGS4 block 4.7*, MrgX1 allo act inactive, MrgX1 antag inactive, RGS4 block valid 8.0%*, RGS4 uninduced inactive and RGS4 inh ctr2 inactive.
Screening COc1ccc(OC)c(-c2nc3ccccc3nc2-c2ccccc2)c1 returned RGS4 pot inactive, MrgX1 agonist inactive, RGS4 block inactive, MrgX1 allo act inactive, MrgX1 antag inactive, RGS4 block valid inactive, RGS4 uninduced inactive and RGS4 inh ctr2 inactive.

High-throughput results from PubChem.
